These results are taken from ChEMBL document CHEMBL1155020, “Trithiocarbonates as a novel class of HDAC inhibitors: SAR studies, isoenzyme selectivity, and pharmacological profiles” (J Med Chem, 2008).

Test [1] has as its target Histone deacetylase 1 (Homo sapiens, UniProt Q13547). Nature of the test: Inhibition of recombinant HDAC1 expressed in HEK293 cells. Type of test: cell-based.
Test [2] addresses T1, Protein deacetylase HDAC6 (Homo sapiens, UniProt Q9UBN7).
T1 sequence (Q9UBN7 whole entry): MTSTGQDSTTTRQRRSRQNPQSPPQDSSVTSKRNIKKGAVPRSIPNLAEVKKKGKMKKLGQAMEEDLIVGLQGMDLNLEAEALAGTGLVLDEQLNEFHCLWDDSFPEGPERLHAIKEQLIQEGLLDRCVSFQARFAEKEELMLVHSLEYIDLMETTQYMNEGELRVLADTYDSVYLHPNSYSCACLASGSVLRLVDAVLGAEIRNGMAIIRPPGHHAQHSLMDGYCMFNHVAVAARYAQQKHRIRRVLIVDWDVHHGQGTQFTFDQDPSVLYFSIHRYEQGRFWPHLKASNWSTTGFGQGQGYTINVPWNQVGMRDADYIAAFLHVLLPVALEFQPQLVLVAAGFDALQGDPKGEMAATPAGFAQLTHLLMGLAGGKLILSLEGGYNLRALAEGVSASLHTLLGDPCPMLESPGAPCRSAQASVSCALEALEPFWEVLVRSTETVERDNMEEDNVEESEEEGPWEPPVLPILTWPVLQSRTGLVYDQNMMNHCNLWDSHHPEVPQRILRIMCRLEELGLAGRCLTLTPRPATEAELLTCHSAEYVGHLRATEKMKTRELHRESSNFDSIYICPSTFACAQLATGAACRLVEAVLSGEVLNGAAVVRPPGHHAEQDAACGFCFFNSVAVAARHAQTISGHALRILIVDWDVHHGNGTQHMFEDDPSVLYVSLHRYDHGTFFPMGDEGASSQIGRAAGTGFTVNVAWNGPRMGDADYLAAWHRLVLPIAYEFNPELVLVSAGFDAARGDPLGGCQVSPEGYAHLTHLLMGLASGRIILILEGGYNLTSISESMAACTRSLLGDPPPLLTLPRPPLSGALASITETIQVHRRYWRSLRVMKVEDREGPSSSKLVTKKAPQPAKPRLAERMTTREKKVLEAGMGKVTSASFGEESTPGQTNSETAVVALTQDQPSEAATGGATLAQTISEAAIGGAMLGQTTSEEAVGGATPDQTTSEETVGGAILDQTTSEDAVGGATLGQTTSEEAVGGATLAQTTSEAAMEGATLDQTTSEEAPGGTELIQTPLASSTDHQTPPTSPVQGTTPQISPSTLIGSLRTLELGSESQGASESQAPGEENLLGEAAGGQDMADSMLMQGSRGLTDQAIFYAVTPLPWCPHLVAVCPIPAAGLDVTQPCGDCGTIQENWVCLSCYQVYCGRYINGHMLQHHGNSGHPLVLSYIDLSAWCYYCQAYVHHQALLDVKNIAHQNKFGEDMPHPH
The test can be described thus: Inhibition of recombinant HDAC6 expressed in HEK293 cells. In kind it is cell-based.

For test [3], the target named is Histone deacetylase. Nature of the test: Inhibition of nuclear HDAC isolated from human HeLa cells. In kind it is cell-based.
The target in test [4] is Histone deacetylase. Nature of the test: Inhibition of HDAC in human HeLa cells. Type of test: cell-based.
In test [5] the test system is HeLa. The test can be described thus: Cytotoxicity against human HeLa cells after 72 hrs by alamar blue assay. Type of test: functional, cell-based. In short, it runs like this:
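HeLa cells were seeded at densities allowing growth through 72 h of compound exposure at 37 °C, 5% CO2. Viability was read by Alamar Blue (resazurin) reduction. Replicate assays were averaged, and IC50 was taken from concentration-effect curves.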
(Resazurin is reduced to fluorescent resorufin, in cell work by metabolically active cells.)

Histone deacetylase 1, sequence (Q13547 whole entry): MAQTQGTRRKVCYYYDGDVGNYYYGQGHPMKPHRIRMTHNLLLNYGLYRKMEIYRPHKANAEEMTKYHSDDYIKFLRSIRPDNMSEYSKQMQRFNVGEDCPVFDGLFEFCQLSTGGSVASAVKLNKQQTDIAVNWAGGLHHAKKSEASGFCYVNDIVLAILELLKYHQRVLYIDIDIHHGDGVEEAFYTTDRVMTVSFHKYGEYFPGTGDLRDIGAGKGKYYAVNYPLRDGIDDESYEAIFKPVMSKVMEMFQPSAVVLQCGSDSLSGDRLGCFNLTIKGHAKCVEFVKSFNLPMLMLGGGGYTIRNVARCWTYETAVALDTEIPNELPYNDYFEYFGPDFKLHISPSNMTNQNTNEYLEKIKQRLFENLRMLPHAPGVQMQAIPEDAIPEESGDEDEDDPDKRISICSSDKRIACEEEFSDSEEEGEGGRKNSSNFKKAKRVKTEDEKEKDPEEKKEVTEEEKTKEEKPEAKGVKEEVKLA

One may read the IC50 as the concentration at which inhibition is half-maximal. With `CCSC(=S)SCC(=O)c1cccc(CNC(C)=O)c1`, the IC50 in test [1] was found to be 38200 nM; in test [2], 816 nM; in test [3] it was 6590 nM; in test [4] it was 6820 nM; in test [5], 11300 nM.

`CCSC(=S)SCC(=O)c1ccc(NC(=O)Nc2ccccc2)cc1`: the IC50 was determined as 18800 nM in test [1]; 606 nM in test [2]; 40 nM in test [3]; 1190 nM in test [4]; 20200 nM in test [5].

As for `CCOC(=S)SCC(=O)c1ccc(OC)cc1`, the IC50 in test [1] worked out at 1380 nM; in test [2], 448 nM; in test [3] it was 811 nM; in test [4], 4720 nM; in test [5] it was 4640 nM.

With `CCSC(=S)SCC(=O)c1cccc(S(=O)(=O)Nc2cccc(C(N)=O)c2)c1`, the IC50 in test [1] stood at 1560 nM; in test [2], 181 nM; in test [3], 97 nM; in test [4], 1150 nM; in test [5], 7740 nM.

`CCSC(=S)SCC(=O)c1ccc(Nc2ncnc3ccccc23)cc1`: the IC50 in test [1] was 25800 nM; in test [2] it was 390 nM; in test [3], 379 nM; in test [4], 2990 nM; in test [5], 2640 nM.

Turning to `CCSC(=S)SCC(=O)c1ccc(NS(C)(=O)=O)cc1`, the IC50 in test [1] was found to be 6110 nM; in test [2] it was 1090 nM; in test [3], 1260 nM; in test [4] it was 8950 nM; in test [5], 45800 nM.

Consider `CCSC(=S)SCC(=O)c1ccc(NC(=O)c2ccccc2)cc1`, for which the IC50 in test [1] is 10400 nM; in test [2] it was 175 nM; in test [3], 74 nM; in test [4], 7460 nM; in test [5], 15800 nM.

As to `COCCSC(=S)SCC(=O)c1ccc(OC)cc1`, the IC50 in test [1] came out at 8940 nM; in test [2] it was 2130 nM; in test [3], 293 nM; in test [4], 5530 nM; in test [5] it was 7880 nM.

Regarding `CCSC(=S)SCC(=O)c1ccc(CN(C)C(C)=O)cc1`, the IC50 in test [1] was 946 nM; in test [2], 256 nM; in test [3] it was 384 nM; in test [4], 6330 nM; in test [5], 21500 nM.

Take `CCSC(=S)SCC(=O)c1ccc(NC(=O)c2cccnc2)cc1`: the IC50 in test [1] stood at 1160 nM; in test [2], 421 nM; in test [3] it was 174 nM; in test [4], 865 nM; in test [5], 5160 nM.

Consider `CCSC(=S)SCC(=O)c1ccc(C(=O)N[C@@H](C)c2ccccc2)s1`, for which the IC50 in test [1] stood at 497 nM; in test [2], 135 nM; in test [3], 49 nM; in test [4], 1030 nM; in test [5], 15800 nM.

For `CCSC(=S)SCC(=O)c1cccc(NC(C)=O)c1`, the IC50 is 2930 nM in test [1]; 329 nM in test [2]; 506 nM in test [3]; 3280 nM in test [4]; 9380 nM in test [5].

As to `CCSC(=S)SCC(=O)c1ccc(S(=O)(=O)Nc2ccc(Cl)cc2)cc1`, the IC50 amounted to 589 nM in test [1]; 340 nM in test [2]; 8 nM in test [3]; 299 nM in test [4]; 6080 nM in test [5].

For the compound `CCSC(=S)SCC(=O)c1ccc(C(=O)NCCOc2ccccc2)cc1`, the concentration for half-maximal inhibition (IC50) is 712 nM in test [1]; 483 nM in test [2]; 32 nM in test [3]; 964 nM in test [4]; 18200 nM in test [5].

On to `CCSC(=S)SCC(=O)c1ccc(C(=O)Nc2ccccc2)cc1`, for which the IC50 was determined as 27900 nM in test [1]; 521 nM in test [2]; 74 nM in test [3]; 1110 nM in test [4]; 25800 nM in test [5].

Regarding `CCSC(=S)SCC(=O)c1ccc(CCNC(C)=O)cc1`, the IC50 in test [1] was 607 nM; in test [2], 102 nM; in test [3], 587 nM; in test [4], 1480 nM; in test [5], 12800 nM.

Consider `CCSC(=S)SCC(=O)c1cccc(S(=O)(=O)Nc2ccc(OC)cc2)c1`, for which the IC50 was found to be 530 nM in test [1]; 519 nM in test [2]; 15 nM in test [3]; 2770 nM in test [4]; 5170 nM in test [5].

Consider `CCSC(=S)SCC(=O)c1cccc(NC(=O)c2cccnc2)c1`, for which the 50% inhibitory concentration (IC50) worked out at 388 nM in test [1]; 38 nM in test [2]; 184 nM in test [3]; 646 nM in test [4]; 7020 nM in test [5].

Turning to `COc1ccc(C(=O)CSC(=S)SCCOc2ccccc2)cc1`, the half-maximal inhibitory concentration (IC50) in test [1] was 9720 nM; in test [2], 4570 nM; in test [3], 128 nM; in test [4], 11600 nM; in test [5], 5460 nM.

For `CCNC(=S)SCC(=O)c1ccc(OC)cc1`, the IC50 in test [1] came out at 215 nM; in test [2] it was 94 nM; in test [3], 195 nM; in test [5], 7800 nM.

As to `CCSC(=S)SCC(=O)c1ccc(CNC(=O)c2ccccc2)cc1`, the IC50 was determined as 523 nM in test [1]; 301 nM in test [2]; 46 nM in test [3]; 632 nM in test [4]; 12700 nM in test [5].

On to `CCSC(=S)SCC(=O)c1ccc(C(=O)NCc2ccccc2)s1`, for which the IC50 in test [1] turned out to be 340 nM; in test [2], 44 nM; in test [3], 19 nM; in test [4], 411 nM; in test [5] it was 13000 nM.

As for `CCSC(=S)SCC(=O)c1ccc(NC(=O)c2cnc3ccccc3c2)cc1`, the IC50 in test [1] is 980 nM; in test [2], 119 nM; in test [3], 66 nM; in test [4] it was 748 nM; in test [5] it was 50000 nM.

`CCSC(=S)SCC(=O)c1cccc(NS(=O)(=O)c2ccccc2)c1`: the IC50 in test [1] is 1550 nM; in test [2], 104 nM; in test [3] it was 127 nM; in test [4], 2780 nM; in test [5], 11900 nM.

`CCSC(=S)SCC(=O)c1ccc(NC(C)=O)cc1`: the IC50 amounted to 1680 nM in test [1]; 180 nM in test [2]; 318 nM in test [3]; 857 nM in test [4]; 1460 nM in test [5].

As for `CCSC(=S)SCC(=O)c1ccc(S(=O)(=O)Nc2ccc(OC)cc2)cc1`, the IC50 stood at 227 nM in test [1]; 245 nM in test [2]; 16 nM in test [3]; 377 nM in test [4]; 4320 nM in test [5].

With `CCSC(=S)SCC(=O)c1cccc(C(=O)NCCOc2ccccc2)c1`, the IC50 in test [1] turned out to be 328 nM; in test [2], 198 nM; in test [3], 27 nM; in test [4], 500 nM; in test [5], 10200 nM.

For `COc1ccc(C(=O)CSC(=S)SCCNC(C)=O)cc1`, the concentration for half-maximal inhibition (IC50) in test [1] came to 7510 nM; in test [2], 1640 nM; in test [3], 467 nM; in test [4] it was 3470 nM; in test [5] it was 11100 nM.

Consider `CCSC(=S)SCC(=O)c1ccc(CC(=O)NCc2ccc(OC)cc2)s1`, for which the IC50 in test [1] is 887 nM; in test [2], 175 nM; in test [3], 26 nM; in test [4], 600 nM; in test [5], 1450 nM.

As to `CCSC(=S)SCC(=O)c1ccc(C(=O)Nc2ccccc2)s1`, the IC50 in test [1] is 31600 nM; in test [2], 245 nM; in test [3], 63 nM; in test [4], 423 nM; in test [5] it was 50000 nM.

As for `CCSC(=S)SCC(=O)c1ccc(-c2ccc(N)cn2)s1`, the IC50 in test [1] was determined as 831 nM; in test [2], 43 nM; in test [3], 83 nM; in test [4], 1180 nM; in test [5] it was 452 nM.
